Consider 4 compounds from article PMC7993229 (Oncoimmunology, 2021).

For data set [1] the following is noted: first-in-human clinical study; cited from earlier work.
A short description of data set [2]: Pharmacokinetic parameters of MF-766 in mice. The note with it: female, C57/B6, mouse, in vivo, po.
For data set [3], the system named is CT26 tumors. The experiment in a line: CT26 syngeneic tumor model efficacy study. Format: in vivo, BALB/c mouse. Summed up:
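Female BALB/cAnN mice (6–8 weeks) received 0.5 × 10^6 CT26 cells s.c. in the lower right flank. Dosing began at a mean tumor volume of 100 mm3 (75–125). Test compound 30 mg/kg (10% Tween 80) or vehicle was given orally QDx21; anti-PD-1 or isotype was given 10 mg/kg i.p. Q4Dx4. Volume = 0.5 × L × W², followed 60 days. RTV and TGI (%) were calculated; n = 9–12; one-way ANOVA vs vehicle/isotype.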

For data set [4], the system named is EMT6 tumors. The experiment in a line: EMT6 syngeneic tumor model efficacy study. Format: in vivo, BALB/c mouse. The note with it: MF-766 30 mpk. In short, it runs like this:
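EMT6 cells (0.5 × 10^6) were implanted s.c. in the right flank of female BALB/cAnN mice aged 6–8 weeks. Treatment started at a mean tumor volume of 100 mm3 (75–125). Test compound 30 mg/kg in 10% Tween 80 was dosed orally QDx28; anti-PD-1 10 mg/kg i.p. Q4Dx4. Tumor volume = 0.5 × L × W². Relative tumor volume and TGI (%) were derived vs control; n = 9–12; one-way ANOVA vs vehicle/isotype.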

A further data set deals with Human NK cells. The experiment in a line: Natural killer cell activation. Format: cell-based.
The subject of data set [5] is PGE2-induced MDSCs / autologous CD8+ T cells. Nature of the data set: Suppressive myeloid cell and T-cell co-culture assay. The note with it: 1:4 ratio, anti-CD3/CD28 beads, vs DMSO control; MF-766 10, 1, 0.1, 0.01 μM. Format: cell-based, human.
The subject of the next data set is human CD8+ T cells. The experiment in a line: MF-766 and pembrolizumab combination in human CD8+ T cells. It counts as cell-based. The note with it: for CD8+ T cell viability: Fig S2B. Summed up: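 CD8+ T cells were purified from frozen healthy-donor PBMCs and seeded at 1 × 10^5 cells/well in RPMI-1640 with 10% heat-inactivated FBS and 2 mM L-glutamine. Test compound was titrated from 3 µM in 3-fold steps ± PGE2 (10 nM), with pembrolizumab or human IgG4 isotype at 20 µg/mL. Cells were activated with anti-CD3/CD28 beads plus 100 U/mL IL-2 for 24 h at 37°C; IFN-γ was read by Meso Scale Discovery.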

The test system of a further data set is THP-1 cells. Nature of the data set: THP-1 LPS-stimulated TNF-α assay. Format: cell-based, human. The note with it: 1 h pretreatment, 1 μg/mL LPS + PGE2. Summed up:
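THP-1 monocytes were preincubated 1 h with graded test compound concentrations. They were then stimulated with 1 μg/mL LPS, with or without 0.33 μM PGE2, for 18 h. Cells were centrifuged and TNF-α in the supernatant was quantified by Meso Scale Discovery.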

The subject of data set [6] is healthy human whole blood. Nature of the data set: Ex vivo whole blood LPS-stimulated TNF-α assay. It counts as cell-based. The note with it: 1 μg/mL LPS + PGE2. Summed up:
(§1)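 Blood was collected in sodium heparin. Healthy-donor blood was used fresh on assay day; CRC patient blood was drawn 1 day before and shipped overnight. Samples were pretreated 1 h with test compound, then stimulated with 1 μg/mL LPS (final) ± 0.037 μM PGE2 for 18 h. After centrifugation, TNF-α in the supernatant was measured by Meso Scale Discovery.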

The test system of another data set is CRC patient blood. Nature of the data set: Ex vivo whole blood LPS-stimulated TNF-α assay. It counts as cell-based, human. The note with it: 1 μg/mL LPS + PGE2. Summed up:
as §1

The subject of data set [7] is bone marrow-derived dendritic cells (BMDCs). Nature of the data set: Dendritic cell activation. It counts as cell-based, C57/BL6 mice. The note with it: mouse BMDCs. Summed up: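 Bone marrow flushed from C57BL/6 femurs was cultured 6 days in RPMI with 20 ng/mL mouse GM-CSF and 20 ng/mL mouse IL-4 to give immature DCs. Cells were pretreated 1 h with test compound, then given 1 μg/mL LPS ± 0.037 μM PGE2 for 18 h. Supernatant TNF-α was read with a Meso Scale Discovery mouse panel.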

Data set [8] concerns human monocyte-derived DCs. The experiment in a line: Dendritic cell activation. It counts as cell-based. Summed up: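 Commercially sourced human dendritic cells were pretreated 1 h with test compound. They were then stimulated with 1 μg/mL LPS with or without 0.037 μM PGE2 for 18 h. TNF-α in the medium was quantified with a Meso Scale Discovery human pro-inflammatory panel.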

The subject of data set [9] is human primary tumor histoculture. The experiment in a line: Human tumor histoculture. It counts as cell-based. The note with it: histoculture system. In short, it runs like this: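 Tumor tissue was trimmed of fat, cut into ~400 µm slices and cultured at the air–liquid interface (37°C, 5% CO2) in DMEM with 10% FBS and penicillin/streptomycin. Slices were stimulated with 50 ng/mL anti-human CD3 plus test compound or DMSO for 48 h. IFN-γ, IL-2 and TNF-α were measured by Meso Scale Discovery and expressed as fold change vs DMSO (mean ± S.E.M, n = 8).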

Data set [10] deals with CT26 tumors. The experiment in a line: Flow cytometry of immune infiltrates in CT26 tumors. Format: in vivo, mouse. In short, it runs like this:
(§2)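 Mice bearing 100 mm3 tumors were dosed as in the efficacy schedule, and tumors were harvested on day 8. Tumors were weighed, enzymatically dissociated and filtered (70 µm). Then 2–3 million cells were stained with fixable viability dye, Fc-blocked 10 min on ice and surface-stained 30 min on ice. Populations were gated within viable CD45+ singlets (NK CD3−CD335+CD49b+; gMDSC CD11b+Ly6G+; macrophages; DCs) and reported as % CD45+ and cells/mg tumor; n = 9–10.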
(In general: A flow cytometer gives signals particle by particle.)

Data set [11] concerns EMT6 tumors. Nature of the data set: Flow cytometry of immune infiltrates in EMT6 tumors. The note with it: EMT6, single-agent treatment. It counts as in vivo, mouse. Summed up:
as §2

The conditions of data set [12]: rat AIA model; cited from earlier work.
The test system of a further data set is primary tumor digests. The experiment in a line: Anti-CD3-stimulated primary tumor digest culture. Format: cell-based, human. The note with it: without PGE2 spike. In short, it runs like this:
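Cells were plated at 0.1 × 10^6/well, from four donors, and cultured 48 h. IFN-γ and TNF-α in supernatants were read on a Meso Scale Discovery platform; technical-replicate means were taken per donor.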

Turning to `C[C@H](NC(=O)c1c(C(F)F)nn(C)c1Oc1cccc(C(F)(F)F)c1)c1ccc(C(=O)O)cc1` [E-7046], in data set [1], the tolerability result was “well tolerated”.

The AUC(0-t) is exposure summed from dosing to a finite time, without extrapolation to infinity. A lower AUC(0-t) goes with low exposure. One may read the Cmax as the peak of the concentration-time curve. Usually Tmax stands for the time at which the peak concentration occurs. Consider `O=C(O)c1ccc(C2(NC(=O)c3cccc4ccn(Cc5ccc(C(F)(F)F)cc5)c34)CC2)cc1` [MF-766, 4-[1-[([1-[4-(trifluoromethyl)benzyl]-1H-indol-7-yl]carbonyl)amino]cyclopropyl]be nzoic acid], for which the AUC(0-t) in data set [2] (30 mg/kg) turned out to be 57.5 ± 10.8 µM·h; in [2] (100 mg/kg) it was 255 ± 97.3 µM·h. For the same compound, the Cmax in [2] (30 mg/kg) is 15 ± 4.37 µM; in data set [2] (100 mg/kg), 24.1 ± 6.01 µM. In addition, the Tmax in data set [2] (30 mg/kg) and in data set [2] (100 mg/kg) was 30 min throughout. For the same compound, in the data set on CT26 tumors [3] (MF-766 30 mpk monotherapy), the “tumor progression on monotherapy” value is on record as “all tumors progressed”. In the data set on CT26 tumors [3] (compared to vehicle/isotype treated group, MF-766 30 mpk, muDX400 10 mpk), this compound returned a tumor volume reduction of 49%. Moreover, the single-agent activity entry in the data set on EMT6 tumors [4] is “did not show single-agent activity”. Besides, the “reversal of PGE2-suppressed IFN-γ secretion” value in the data set on Human NK cells (1 h pretreatment, 50 ng/mL IL-2 ± PGE2 overnight) is “reversed by pretreatment with MF-766 in a dose-dependent manner”. For the same compound, in the data set on Human NK cells (conditions of Figure 2b (Fig S2A)), the NK cell viability result was “not affected”. For the same compound, the “reversal of MDSC/PGE2 suppression of IFN-γ release from CD8+ T cells” value in data set [5] was “reversed by MF-766 in a dose-dependent manner”. In addition, in the data set with human CD8+ T cells, the “CD8+ T cell viability” value was “Neither PGE2 nor MF-766 addition affected”. Further, the “reversal of PGE2-mediated inhibition of IFN-γ production” value with human CD8+ T cells (PGE2 10 nM, anti-CD3/CD28 beads, 24 hours, MF-766 alone) is listed as “reversed PGE2-mediated inhibition of IFN-γ production”. Besides, the “reversal of PGE2-decreased LPS-stimulated TNF-α production” value with THP-1 cells was “fully reversed”. In addition, the “reversal of PGE2 suppression of LPS-stimulated TNF-α production” value in [6] is listed as “partially reversed”. Besides, the figures for the “restoration of PGE2-suppressed TNF-α production” value (in the data set with CRC patient blood; in [7] (1 μg/mL LPS + PGE2); in [8] (1 μg/mL LPS + PGE2)) were “partially restored”, “fully restored” and “fully restored”, respectively. In data set [9], the “anti-CD3–stimulated IFN-γ, IL-2, and TNF-α secretion” value is “increase”. In addition, the “MHCII high/low macrophage ratio” value with CT26 tumors [10] (CT26) is on record as “increased”. Moreover, the “NK cells, percentage in CD45+ fraction and absolute number per mg tumor” value in the data set on CT26 tumors [10] (CT26, D8) was “significantly enriched”. In the data set on CT26 tumors [10] (CT26, D8, primarily CD8+ T cells, not CD4+), the “CD3+ T cells, frequency of CD45+ cells and absolute numbers in the tumor” value is “significant enrichment”. Besides, the “absolute numbers of tumor-infiltrating CD45+ leukocytes per mg tumor” value in the data set on CT26 tumors [10] (CT26, D8 post-therapy) is “significantly increased”. Moreover, the “CD8+ DCs” value with CT26 tumors [10] (CT26, single-agent treatment) is listed as “remarkable increase”. The CT26 tumor weight entry in the data set on CT26 tumors [10] (day 8, difference did not reach statistical significance) is “trend toward reduction in size”. Moreover, the “CD8+ or NK cell infiltration into tumors” value in the data set on EMT6 tumors [11] is “did not significantly increase”. Further, the “percentage of gMDSCs” value in the data set with EMT6 tumors [11] (absolute numbers per mg not significant) was “significantly decreased”. Moreover, the “potency compared to other COX-2 inhibitors, including celecoxib and MF-tricyclic” value in data set [12] is “greater than 200 fold”.

As to `CCCCC[C@H](O)/C=C/[C@H]1[C@H](O)CC(=O)[C@@H]1C/C=C\CCCC(=O)O` [PGE2, Prostaglandin E2, reference compound], the “CD8+ T cell viability” value in the data set on human CD8+ T cells was “Neither PGE2 nor MF-766 addition affected”. Besides, the “suppression of TNF-α production” value in data set [7] (compared to LPS alone) and in data set [8] (compared to LPS alone) was ~ 30% each time.

“pembrolizumab: humanized monoclonal immunoglobulin (Ig)G4 antibody against PD-1”: in the data set with primary tumor digests, the “IFN-γ and TNF-α secretion” value was “enhanced”.
